The source made the active and inactive calls. The calls are words filed in the database; no cut-off is given here.
Experiments:
Cannabinoid receptor 2 [1] = molecular target: T1, Cannabinoid receptor 2 (Homo sapiens, UniProt P34972); assay: Agonist activity at N-terminal HA-tagged human CB2 receptor expressed in HEK293 cells transfected with YFP-Epac-RLuc assessed as decrease in forskolin-stimulated cAMP level at 10 uM by BRET assay; type: functional, cell-based
In short: (§1)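 Single-concentration screen at 10 µM in CB receptor-expressing HEK293 cells, run with and without CP55,940 as reference agonist. Forskolin-stimulated cAMP read by BRET biosensor. A fall in cAMP is scored as agonism and a rise as inverse agonism.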

Cannabinoid receptor 1 [2] = molecular target: T2, Cannabinoid receptor 1 (Homo sapiens, UniProt P21554); assay: Agonist activity at N-terminal HA-tagged human CB1 receptor expressed in HEK293 cells transfected with YFP-Epac-RLuc assessed as decrease in forskolin-stimulated cAMP level by BRET assay relative to control; type: functional, cell-based
T2 sequence (P21554 whole entry): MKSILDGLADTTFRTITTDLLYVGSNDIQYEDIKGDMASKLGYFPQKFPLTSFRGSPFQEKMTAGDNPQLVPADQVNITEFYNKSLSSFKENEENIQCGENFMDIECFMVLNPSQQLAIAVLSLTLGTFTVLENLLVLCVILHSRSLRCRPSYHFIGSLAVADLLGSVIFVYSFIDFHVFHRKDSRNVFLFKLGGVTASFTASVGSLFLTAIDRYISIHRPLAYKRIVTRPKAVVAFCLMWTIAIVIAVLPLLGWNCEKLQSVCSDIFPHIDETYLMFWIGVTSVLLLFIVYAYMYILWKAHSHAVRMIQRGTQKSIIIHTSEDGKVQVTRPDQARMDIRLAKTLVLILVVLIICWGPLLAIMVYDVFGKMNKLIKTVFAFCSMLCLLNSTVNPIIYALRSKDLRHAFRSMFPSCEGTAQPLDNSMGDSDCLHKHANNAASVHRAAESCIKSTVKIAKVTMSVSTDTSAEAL
In short: (§2)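 BRET cAMP biosensor read-out in HEK293 cells expressing HA-tagged human CB1 or CB2, with forskolin stimulation (5 µM). Concentration-response curves; area-under-curve values normalised to forskolin alone = 100% and basal = 0%. EC50 taken for agonists and IC50 for inverse agonists. Mean of at least three independent experiments, each point in duplicate.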

Cannabinoid receptor 1 [3] = molecular target: T2, Cannabinoid receptor 1; assay: Displacement of [3H]CP55,940 from N-terminal HA-tagged human CB1 receptor expressed in HEK293 cell membranes at 10 uM after 1 hr by microbeta scintillation counting method relative to control
In short: (§3)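 Single-point competition screen against [3H]CP55,940 in HEK293 cells over-expressing 3HA-tagged hCB2 or hCB1. Compounds giving more than 50% displacement went on to full concentration-response curves.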

Cannabinoid receptor 1 [4] = molecular target: T2, Cannabinoid receptor 1; assay: Displacement of [3H]CP55,940 from N-terminal HA-tagged human CB1 receptor expressed in HEK293 cell membranes after 1 hr by microbeta scintillation counting method; conditions: read-out: Ki
HEK293 [5] = assay: Effect on forskolin-stimulated cAMP level in HEK293 cells at 1 uM by BRET assay relative to control; type: ADME, cell-based; conditions: human, hek293, 1 µM
In short: (§4)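 Wild-type HEK293 cells lacking transfected receptor, tested at 10 µM and 1 µM. Forskolin-stimulated cAMP measured by BRET as a check that responses are receptor-mediated.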

Cannabinoid receptor 2 [6] = molecular target: T1, Cannabinoid receptor 2; assay: Displacement of [3H]CP55,940 from N-terminal HA-tagged human CB2 receptor expressed in HEK293 cell membranes at 10 uM after 1 hr by microbeta scintillation counting method relative to control; in short: as §3
Cannabinoid receptor 2 [7] = molecular target: T1, Cannabinoid receptor 2; assay: Agonist activity at N-terminal HA-tagged human CB2 receptor expressed in HEK293 cells transfected with YFP-Epac-RLuc assessed as decrease in forskolin-stimulated cAMP level by BRET assay; type: functional, cell-based; in short: as §2
Cannabinoid receptor 2 [8] = molecular target: T1, Cannabinoid receptor 2; assay: Displacement of [3H]CP55,940 from N-terminal HA-tagged human CB2 receptor expressed in HEK293 cell membranes after 1 hr by microbeta scintillation counting method; conditions: read-out: Ki
Cannabinoid receptor 1 [9] = molecular target: T2, Cannabinoid receptor 1; assay: Agonist activity at N-terminal HA-tagged human CB1 receptor expressed in HEK293 cells transfected with YFP-Epac-RLuc assessed as decrease in forskolin-stimulated cAMP level at 10 uM by BRET assay; type: functional, cell-based; in short: as §1
Cannabinoid receptor 2 [10] = molecular target: T1, Cannabinoid receptor 2; assay: Agonist activity at N-terminal HA-tagged human CB2 receptor expressed in HEK293 cells transfected with YFP-Epac-RLuc assessed as decrease in forskolin-stimulated cAMP level by BRET assay relative to control; type: functional, cell-based; in short: as §2
HEK293 [11] = assay: Effect on forskolin-stimulated cAMP level in HEK293 cells at 10 uM by BRET assay relative to control; type: ADME, cell-based; conditions: human, hek293, 10 µM; in short: as §4
[12] = molecular target: Potassium voltage-gated channel subfamily KQT member 2 (Homo sapiens) (UniProt O43526); assay: Agonist activity at KCNQ2 (unknown origin)
Potassium voltage-gated channel subfamily KQT member 2 (Homo sapiens), sequence (O43526 whole entry): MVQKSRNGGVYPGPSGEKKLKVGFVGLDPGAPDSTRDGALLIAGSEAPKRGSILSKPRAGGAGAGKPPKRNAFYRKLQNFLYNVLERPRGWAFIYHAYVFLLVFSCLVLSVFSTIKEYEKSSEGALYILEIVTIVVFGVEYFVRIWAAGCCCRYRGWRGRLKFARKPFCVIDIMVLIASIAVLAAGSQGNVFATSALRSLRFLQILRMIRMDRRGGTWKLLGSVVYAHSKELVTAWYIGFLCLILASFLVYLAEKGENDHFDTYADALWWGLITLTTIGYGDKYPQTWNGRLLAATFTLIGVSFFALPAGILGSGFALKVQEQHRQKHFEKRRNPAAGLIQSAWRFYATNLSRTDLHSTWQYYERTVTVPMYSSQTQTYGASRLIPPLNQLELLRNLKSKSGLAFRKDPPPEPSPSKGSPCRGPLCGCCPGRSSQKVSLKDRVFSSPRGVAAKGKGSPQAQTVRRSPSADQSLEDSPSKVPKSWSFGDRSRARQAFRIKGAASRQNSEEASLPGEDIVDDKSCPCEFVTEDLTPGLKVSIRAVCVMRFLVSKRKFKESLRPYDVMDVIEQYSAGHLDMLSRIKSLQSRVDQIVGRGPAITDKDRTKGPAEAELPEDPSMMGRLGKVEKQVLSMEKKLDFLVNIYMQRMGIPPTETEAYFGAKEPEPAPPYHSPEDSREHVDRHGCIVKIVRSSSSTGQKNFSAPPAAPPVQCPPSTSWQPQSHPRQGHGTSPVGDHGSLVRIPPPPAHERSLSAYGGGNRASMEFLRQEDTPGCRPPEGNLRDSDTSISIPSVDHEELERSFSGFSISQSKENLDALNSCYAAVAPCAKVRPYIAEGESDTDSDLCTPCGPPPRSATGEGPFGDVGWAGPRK

[13] = molecular target: Interleukin-17A (Homo sapiens) (UniProt Q16552); assay: Inhibition of IL-17 (unknown origin) assessed as disruption of IL-17 protein-protein interaction
Interleukin-17A (Homo sapiens), sequence (Q16552 whole entry): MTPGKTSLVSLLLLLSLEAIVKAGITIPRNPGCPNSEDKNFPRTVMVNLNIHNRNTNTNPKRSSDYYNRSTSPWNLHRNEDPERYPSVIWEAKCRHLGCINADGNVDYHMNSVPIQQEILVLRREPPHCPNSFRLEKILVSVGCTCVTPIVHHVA

[14] = molecular target: T3, Potassium voltage-gated channel subfamily KQT member 3 (Homo sapiens) (UniProt O43525); assay: Agonist activity at KCNQ3 (unknown origin)
T3 sequence (whole entry): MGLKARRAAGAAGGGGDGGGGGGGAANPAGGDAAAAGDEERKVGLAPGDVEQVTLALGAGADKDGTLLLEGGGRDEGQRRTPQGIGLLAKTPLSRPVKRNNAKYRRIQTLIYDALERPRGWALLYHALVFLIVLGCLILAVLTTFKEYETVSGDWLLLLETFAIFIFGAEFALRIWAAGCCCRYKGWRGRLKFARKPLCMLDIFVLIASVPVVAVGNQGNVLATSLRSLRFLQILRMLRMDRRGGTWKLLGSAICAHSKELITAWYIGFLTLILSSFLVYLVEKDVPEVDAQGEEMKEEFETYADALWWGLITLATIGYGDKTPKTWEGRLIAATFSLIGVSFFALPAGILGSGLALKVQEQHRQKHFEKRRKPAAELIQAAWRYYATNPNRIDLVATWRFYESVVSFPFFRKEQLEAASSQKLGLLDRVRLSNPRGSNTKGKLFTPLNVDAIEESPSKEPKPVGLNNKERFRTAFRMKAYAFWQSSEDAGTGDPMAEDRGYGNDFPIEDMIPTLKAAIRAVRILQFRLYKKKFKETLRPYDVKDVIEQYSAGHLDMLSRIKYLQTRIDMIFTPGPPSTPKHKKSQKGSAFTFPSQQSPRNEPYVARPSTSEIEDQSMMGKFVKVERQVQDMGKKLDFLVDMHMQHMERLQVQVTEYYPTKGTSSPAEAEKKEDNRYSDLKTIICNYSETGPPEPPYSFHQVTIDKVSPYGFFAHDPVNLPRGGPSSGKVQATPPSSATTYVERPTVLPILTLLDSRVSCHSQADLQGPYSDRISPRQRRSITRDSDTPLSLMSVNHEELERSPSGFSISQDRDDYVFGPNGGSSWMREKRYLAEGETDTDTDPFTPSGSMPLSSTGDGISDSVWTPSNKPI

[15] = molecular target: T4, Free fatty acid receptor 4 (Homo sapiens) (UniProt Q5NUL3); assay: Agonist activity at GPR120 (unknown origin); type: functional
T4 sequence (whole entry): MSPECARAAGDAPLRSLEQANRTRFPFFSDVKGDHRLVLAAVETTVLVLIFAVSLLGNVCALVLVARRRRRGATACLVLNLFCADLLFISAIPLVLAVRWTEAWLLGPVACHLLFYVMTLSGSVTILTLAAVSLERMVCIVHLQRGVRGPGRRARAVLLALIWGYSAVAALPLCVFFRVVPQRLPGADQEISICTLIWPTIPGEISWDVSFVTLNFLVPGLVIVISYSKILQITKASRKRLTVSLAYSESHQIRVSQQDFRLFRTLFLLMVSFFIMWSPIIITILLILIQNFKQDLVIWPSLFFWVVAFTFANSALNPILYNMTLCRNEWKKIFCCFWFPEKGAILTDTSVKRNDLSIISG

Leishmania donovani = assay: Growth inhibition of Leishmania donovani; type: functional, organism-based
[16] = molecular target: T5, Nicotinamide N-methyltransferase (Homo sapiens) (UniProt P40261); assay: Inhibition of NNMT (unknown origin)
T5 sequence (whole entry): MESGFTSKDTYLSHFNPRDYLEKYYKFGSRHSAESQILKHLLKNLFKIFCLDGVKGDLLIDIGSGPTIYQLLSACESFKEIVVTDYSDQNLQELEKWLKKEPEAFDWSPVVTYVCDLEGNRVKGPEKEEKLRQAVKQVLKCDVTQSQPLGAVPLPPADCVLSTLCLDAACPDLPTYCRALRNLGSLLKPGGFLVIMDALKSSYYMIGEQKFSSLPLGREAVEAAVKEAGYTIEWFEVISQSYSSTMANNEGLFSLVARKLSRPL

[17] = molecular target: Proprotein convertase subtilisin/kexin type 9 (Homo sapiens) (UniProt Q8NBP7); assay: Inhibition of PCSK9 (unknown origin)
Proprotein convertase subtilisin/kexin type 9 (Homo sapiens), sequence (Q8NBP7 31-152 limits assumed): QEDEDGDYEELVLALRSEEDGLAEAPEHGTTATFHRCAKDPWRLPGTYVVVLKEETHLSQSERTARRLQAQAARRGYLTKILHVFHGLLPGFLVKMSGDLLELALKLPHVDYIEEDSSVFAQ
Proprotein convertase subtilisin/kexin type 9 (Homo sapiens), sequence (Q8NBP7 153-692 limits assumed): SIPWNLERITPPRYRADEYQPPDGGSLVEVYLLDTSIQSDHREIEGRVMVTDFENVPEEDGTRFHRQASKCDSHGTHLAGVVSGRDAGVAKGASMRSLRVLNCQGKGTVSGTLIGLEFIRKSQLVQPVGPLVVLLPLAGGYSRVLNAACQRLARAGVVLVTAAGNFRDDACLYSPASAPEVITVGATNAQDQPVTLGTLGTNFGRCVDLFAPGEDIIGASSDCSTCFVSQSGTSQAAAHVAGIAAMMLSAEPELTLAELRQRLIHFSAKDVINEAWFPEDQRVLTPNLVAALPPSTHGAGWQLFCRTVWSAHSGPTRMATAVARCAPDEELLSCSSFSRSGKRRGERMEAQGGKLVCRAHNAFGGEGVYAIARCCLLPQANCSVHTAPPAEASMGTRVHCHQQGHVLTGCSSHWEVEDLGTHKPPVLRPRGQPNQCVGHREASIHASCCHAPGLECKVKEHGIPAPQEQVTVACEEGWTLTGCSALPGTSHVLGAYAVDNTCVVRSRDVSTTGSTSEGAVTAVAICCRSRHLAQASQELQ

Cannabinoid receptor 2 [18] = molecular target: T1, Cannabinoid receptor 2; assay: Inverse agonist activity at N-terminal HA-tagged human CB2 receptor expressed in HEK293 cells transfected with YFP-Epac-RLuc assessed as increase in forskolin-stimulated cAMP level at 10 uM by BRET assay; type: functional, cell-based
Cannabinoid receptor 2 [19] = molecular target: T1, Cannabinoid receptor 2; assay: Inverse agonist activity at N-terminal HA-tagged human CB2 receptor expressed in HEK293 cells transfected with YFP-Epac-RLuc assessed as increase in forskolin-stimulated cAMP level by BRET assay relative to control; type: functional, cell-based; in short: as §2
Cannabinoid receptor 2 [20] = molecular target: T1, Cannabinoid receptor 2; assay: Inverse agonist activity at N-terminal HA-tagged human CB2 receptor expressed in HEK293 cells transfected with YFP-Epac-RLuc assessed as increase in forskolin-stimulated cAMP level by BRET assay; type: functional, cell-based; in short: as §2

T1 sequence (P34972 whole entry): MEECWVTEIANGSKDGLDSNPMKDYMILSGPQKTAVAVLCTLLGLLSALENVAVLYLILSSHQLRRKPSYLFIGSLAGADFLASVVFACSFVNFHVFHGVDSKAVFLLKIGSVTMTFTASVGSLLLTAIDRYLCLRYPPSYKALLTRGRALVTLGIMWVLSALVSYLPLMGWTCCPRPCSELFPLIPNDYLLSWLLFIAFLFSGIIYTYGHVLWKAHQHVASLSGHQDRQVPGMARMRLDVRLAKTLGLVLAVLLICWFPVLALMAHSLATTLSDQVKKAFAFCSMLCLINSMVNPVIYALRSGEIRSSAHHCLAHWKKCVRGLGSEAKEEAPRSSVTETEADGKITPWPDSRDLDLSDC

Structure (SMILES) | Activity (Cannabinoid receptor 2 [1]) | Emax (Cannabinoid receptor 1 [2]) | inhibition (Cannabinoid receptor 1 [3]) | Ki (Cannabinoid receptor 1 [4]) | Activity (HEK293 [5]) | inhibition (Cannabinoid receptor 2 [6]) | EC50 (Cannabinoid receptor 2 [7]) | Ki (Cannabinoid receptor 2 [8]) | Activity (Cannabinoid receptor 1 [9]) | Emax (Cannabinoid receptor 2 [10]) | Activity (HEK293 [11]) | Activity [12] | inhibition [13] | Activity [14] | Activity [15] | growth inhibition (GI) (Leishmania donovani) | inhibition [16] | inhibition [17] | further results
O=C(c1cn(CCN2CCOCC2)c2ccc(O)cc12)C1CCCCC1 | Active | 74.3% | > 50% | > 10000 nM | 105.9% | > 50% | 18.6 nM | 895 nM | Active | 74.1% | 105.1% |  |  |  |  |  |  |  | 
O=C(c1cccc2ccccc12)c1cn(CC2CCOCC2)c2ccc(OCc3ccccc3)cc12 |  |  |  |  |  |  |  |  |  |  |  | inactive | inactive | inactive | inactive | inactive | inactive | inactive | 
O=C(c1cccc2ccccc12)c1cn(CC2CCOCC2)c2ccc(O)cc12 | Active | 52.4% | > 50% | 824 nM | 95% | > 50% | 14.7 nM | 275 nM | Active | 64.4% | 108.1% | inactive | inactive | inactive | inactive | inactive | inactive | inactive | 
COc1ccc(C(=O)c2cn(CC3CCOCC3)c3c(OCCCCCCNC(C)=O)cccc23)cc1 |  | 74.3% | > 50% | 3920 nM | 114.8% | > 50% |  | 1970 nM | Active |  | 128% |  |  |  |  |  |  |  | Activity (Cannabinoid receptor 2 [18]): Active; Emax (Cannabinoid receptor 2 [19]): 151%; IC50 (Cannabinoid receptor 2 [20]): > 10000 nM
COc1ccc(C(=O)c2cn(CCN3CCOCC3)c3ccc(O)cc23)cc1 | Active | 70.4% | > 50% | > 10000 nM | 101.9% | > 50% | 5.4 nM | 747 nM | Active | 67.5% | 105.2% |  |  |  |  |  |  |  | 
COC(=O)CCCCOc1cccc2c(C(=O)c3ccc(OC)cc3)cn(CC3CCOCC3)c12 |  | 77.8% | > 50% | 1580 nM | 124.3% | > 50% |  | 201 nM | Active |  | 160.6% |  |  |  |  |  |  |  | Activity (Cannabinoid receptor 2 [18]): Active; Emax (Cannabinoid receptor 2 [19]): 166%; IC50 (Cannabinoid receptor 2 [20]): > 10000 nM
COc1ccc(C(=O)c2cn(CC3CCOCC3)c3c(OCCCCC(=O)O)cccc23)cc1 |  | 82.5% | > 50% | > 10000 nM | 105.6% | > 50% |  | 1310 nM | Active |  | 129.1% |  |  |  |  |  |  |  | Activity (Cannabinoid receptor 2 [18]): Active; Emax (Cannabinoid receptor 2 [19]): 124%; IC50 (Cannabinoid receptor 2 [20]): > 10000 nM
COc1ccc(C(=O)c2cn(CC3CCOCC3)c3c(OCC(=O)O)cccc23)cc1 | Active | 80.5% | > 50% | > 10000 nM | 104.5% | > 50% | > 10000 nM | 582 nM | Active | 84.9% | 102.8% |  |  |  |  |  |  |  | 
COc1ccc(C(=O)c2cn(CC3CCOCC3)c3ccc(OCc4ccccc4)cc23)cc1 |  |  |  |  |  |  |  |  |  |  |  | inactive | inactive | inactive | inactive | inactive | inactive | inactive | 
COc1ccc(C(=O)c2cn(CC3CCOCC3)c3c(OCc4ccccc4)cccc23)cc1 |  |  |  |  |  |  |  |  |  |  |  | inactive | inactive | inactive | inactive | inactive | inactive | inactive | 
COc1ccc(C(=O)c2cn(CC3CCOCC3)c3ccc(OCC(=O)O)cc23)cc1 | Active | 60.4% | > 50% | > 10000 nM | 98.8% | > 50% | 70.2 nM | 1660 nM | Active | 57.4% | 100.1% |  |  |  |  |  |  |  | 
O=C(c1cccc2ccccc12)c1cn(CCN2CCOCC2)c2ccc(O)cc12 | Active | 54.6% | > 50% | 2840 nM | 101.9% | > 50% | 8.7 nM | 169 nM | Active | 77.4% | 118.7% |  |  |  |  |  |  |  | 
COc1ccc(C(=O)c2cn(CC3CCOC3)c3ccc(OCc4ccccc4)cc23)cc1 (centres undefined) |  |  |  |  |  |  |  |  |  |  |  | inactive | inactive | inactive | inactive | inactive | inactive | inactive | 

Source: ChEMBL document CHEMBL4251662, “Alkyl indole-based cannabinoid type 2 receptor tools: Exploration of linker and fluorophore attachment” (Eur J Med Chem, 2018)
